Drawing on ChEMBL document CHEMBL4431346, “2-Oxoamide inhibitors of cytosolic group IVA phospholipase A2 with reduced lipophilicity” (Bioorg Med Chem, 2016), this text covers inhibition and XI50 (mole fraction) for 12 compounds.

Structures are written as SMILES. A value given as a limit tells only on which side of the number the result lay.

Assay [1] is filed under the species Homo sapiens. The experiment in a line: Inhibition of human group 5 sPLA2 using PAPC/[14C]-labeled PAPC as substrate at 0.091 mole fraction after 30 mins by mixed micelle-based assay relative to control. An outline of the steps: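 Human GV sPLA2 was tested at 0.091 mole fraction inhibitor in mixed micelles of 400 μM Triton X-100, 98.3 μM PAPC and 1.7 μM 14C-labeled PAPC. Average percent inhibition is reported; 25% or less is designated N.D.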

The target of assay [2] is T1, Cytosolic phospholipase A2 (Homo sapiens) (UniProt P47712).
T1 sequence (whole entry): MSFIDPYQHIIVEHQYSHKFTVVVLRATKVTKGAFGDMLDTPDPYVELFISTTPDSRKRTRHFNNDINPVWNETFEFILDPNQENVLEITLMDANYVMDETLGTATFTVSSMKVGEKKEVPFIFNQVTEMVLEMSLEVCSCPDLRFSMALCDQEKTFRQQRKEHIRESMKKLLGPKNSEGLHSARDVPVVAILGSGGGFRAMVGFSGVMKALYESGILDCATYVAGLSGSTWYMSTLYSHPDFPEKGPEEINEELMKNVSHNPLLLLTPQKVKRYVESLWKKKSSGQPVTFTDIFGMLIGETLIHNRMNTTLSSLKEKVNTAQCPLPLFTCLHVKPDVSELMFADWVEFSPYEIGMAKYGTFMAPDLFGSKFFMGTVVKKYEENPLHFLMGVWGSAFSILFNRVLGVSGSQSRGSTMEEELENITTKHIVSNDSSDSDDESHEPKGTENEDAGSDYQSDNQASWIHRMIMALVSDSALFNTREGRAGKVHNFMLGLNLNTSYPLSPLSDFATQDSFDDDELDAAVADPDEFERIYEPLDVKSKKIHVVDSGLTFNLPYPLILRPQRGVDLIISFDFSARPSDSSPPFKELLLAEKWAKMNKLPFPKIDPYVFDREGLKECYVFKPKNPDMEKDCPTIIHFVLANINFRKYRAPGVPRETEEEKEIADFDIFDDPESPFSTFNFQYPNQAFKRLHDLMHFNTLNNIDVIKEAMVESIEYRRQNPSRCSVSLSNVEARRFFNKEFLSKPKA
The assay can be described thus: Inhibition of human group 4A cPLA2 using PAPC/[14C]-labeled PAPC as substrate at 0.091 mole fraction after 30 mins by mixed micelle-based assay relative to control. The gist of the method:
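Screened at 0.091 mole fraction inhibitor against human GIVA cPLA2. Micelles: 400 μM Triton X-100, 97 μM PAPC, 1.8 μM 14C-PAPC, 3 μM PIP2 in 100 mM HEPES pH 7.5 with 90 μM CaCl2, 2 mM DTT and 0.1 mg/ml BSA. Average percent inhibition is reported; 25% or less is designated N.D.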

For assay [3], the target named is T2, 85/88 kDa calcium-independent phospholipase A2 (Homo sapiens) (UniProt O60733).
T2 sequence (whole entry): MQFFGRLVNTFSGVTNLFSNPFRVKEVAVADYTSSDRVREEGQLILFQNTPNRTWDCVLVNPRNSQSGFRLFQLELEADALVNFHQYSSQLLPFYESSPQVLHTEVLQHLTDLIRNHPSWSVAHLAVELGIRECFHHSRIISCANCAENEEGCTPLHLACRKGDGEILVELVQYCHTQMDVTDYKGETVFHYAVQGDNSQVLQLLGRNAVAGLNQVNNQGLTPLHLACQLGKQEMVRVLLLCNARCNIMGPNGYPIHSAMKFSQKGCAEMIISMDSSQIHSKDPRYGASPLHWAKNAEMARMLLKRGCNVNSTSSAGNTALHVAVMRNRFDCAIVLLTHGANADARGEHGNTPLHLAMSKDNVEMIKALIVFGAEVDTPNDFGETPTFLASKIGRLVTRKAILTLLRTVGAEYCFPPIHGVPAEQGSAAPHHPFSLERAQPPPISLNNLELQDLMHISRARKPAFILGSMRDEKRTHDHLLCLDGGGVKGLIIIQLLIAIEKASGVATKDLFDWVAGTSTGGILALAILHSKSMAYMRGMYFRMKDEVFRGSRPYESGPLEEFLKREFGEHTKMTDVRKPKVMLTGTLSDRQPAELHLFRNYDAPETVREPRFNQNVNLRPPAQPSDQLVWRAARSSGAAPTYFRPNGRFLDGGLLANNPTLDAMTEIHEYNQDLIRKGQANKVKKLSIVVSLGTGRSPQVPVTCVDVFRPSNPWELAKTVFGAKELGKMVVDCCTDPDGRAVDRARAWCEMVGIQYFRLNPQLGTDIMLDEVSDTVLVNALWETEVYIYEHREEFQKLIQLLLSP
The assay can be described thus: Inhibition of human group 6A iPLA2 using PAPC/[14C]-labeled PAPC as substrate at 0.091 mole fraction after 30 mins by mixed micelle-based assay relative to control. The gist of the method: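 Human GVIA iPLA2 was single-point screened at 0.091 inhibitor mole fraction. Micelles: 400 μM Triton X-100, 98.3 μM PAPC, 1.7 μM 14C-PAPC in 100 mM HEPES pH 7.5, 2 mM ATP, 4 mM DTT. Average percent inhibition is given; 25% or less is treated as no inhibition (N.D.).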

Assay [4] concerns the target T1, Cytosolic phospholipase A2 (Homo sapiens). The assay can be described thus: Inhibition of human group 4A cPLA2 using PAPC/[14C]-labeled PAPC as substrate after 30 mins by mixed micelle-based assay. An outline of the steps:
(§1)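 Human GIVA cPLA2 in mixed micelles: 400 μM Triton X-100, 97 μM PAPC, 1.8 μM 14C-labeled PAPC and 3 μM PIP2. Buffer was 100 mM HEPES pH 7.5 with 90 μM CaCl2, 2 mM DTT and 0.1 mg/ml BSA. XI(50) is the inhibitor mole fraction in the total substrate interface giving 50% inhibition. It was measured only for compounds exceeding 85% inhibition at the 0.091 screen.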

In assay [5] the target is T2, 85/88 kDa calcium-independent phospholipase A2 (Homo sapiens). The assay can be described thus: Inhibition of human group 6A iPLA2 using PAPC/[14C]-labeled PAPC as substrate after 30 mins by mixed micelle-based assay. An outline of the steps: (§2)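 For human GVIA iPLA2, micelles held 400 μM Triton X-100, 98.3 μM PAPC and 1.7 μM 14C-PAPC. Buffer was 100 mM HEPES pH 7.5 with 2 mM ATP and 4 mM DTT. XI(50) is the inhibitor mole fraction in the total substrate interface causing 50% inhibition. It was determined for compounds exceeding 85% inhibition at 0.091 mole fraction.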

The target in assay [6] is T1, Cytosolic phospholipase A2 (Homo sapiens). The assay can be described thus: Inhibition of human group 4A cPLA2 using PAPC as substrate preincubated for 5 mins with substrate followed by enzyme addition for 30 mins by mixed micelle-based assay. The gist of the method: as §1
The target is the same in assay [7]. The assay can be described thus: Inhibition of human group 4A cPLA2 using [14C]-labeled PAPC as substrate after 30 mins by mixed micelle assay based liquid scintillation counting. An outline of the steps:
as §1

Assay [8] deals with T2, 85/88 kDa calcium-independent phospholipase A2 (Homo sapiens). The assay can be described thus: Inhibition of human group 6A iPLA2 using PAPC as substrate preincubated for 5 mins with substrate followed by enzyme addition for 30 mins by mixed micelle-based assay. An outline of the steps: as §2

The inhibition is the drop in the measured response relative to a control, in per cent. Regarding `CCOC(=O)CCCNC(=O)C(=O)CCCCCCCCCCCC(=O)O`, the inhibition in assay [1], in assay [2] and in assay [3] was under 25% throughout.
For `CCCCCCOc1ccc(CCCCC(=O)C(=O)NCCCC(=O)OCC)cc1`, the inhibition in assay [1] is 33.8%; in assay [2] it was over 85%; in assay [3], 95.1%. In addition, the values for the XI50 (mole fraction) in assay [4] and in assay [5] were 0.02 and 0.013, respectively.
As to `CCCCCCOc1ccc(CCCCC(=O)C(=O)NCCCC(=O)O)cc1`, the figures for the inhibition in assay [1], in assay [2] and in assay [3] were under 25%, over 85% and under 25%, respectively. This compound also registered an XI50 (mole fraction) in assay [4] of 0.016.
The compound `CCCCCCCCCCCCCCC(=O)C(=O)NCCCC(=O)O` had an XI50 (mole fraction) in assay [6] of 0.024. Further, the inhibition in assay [3] was under 25%.
For `CCCCC/C=C\C/C=C\C/C=C\C/C=C\CCCC(=O)C(F)(F)F`, in assay [7], the XI50 (mole fraction) was 0.036.
Consider `CCCCCCCCCCCCCCC(=O)C(=O)NCCCC(=O)OCC`, for which the results for the XI50 (mole fraction) in assay [6] and in assay [8] were 0.022 and 0.027, respectively.
Take `Cc1ccc(S(=O)(=O)NCCCCCCCCCCC(=O)C(=O)NCCCC(=O)O)cc1`: the inhibition in assay [1], in assay [2] and in assay [3] was under 25% in each case.
`CCCCCCOc1ccc(OCCCC(=O)C(=O)NCCCCC(=O)O)cc1`: the values for the inhibition in assay [1], in assay [2] and in assay [3] were under 25%, 88% and 82.5%, respectively. This compound registered an XI50 (mole fraction) in assay [4] of 0.013.
On to `CCOC(=O)CCCNC(=O)C(=O)CCCCCCCCCCNS(=O)(=O)c1ccc(C)cc1`, for which the inhibition was under 25% in assay [1], 59.3% in assay [2] and under 25% in assay [3].
Consider `CCCCCCCCc1ccc(OCCCC(=O)C(=O)NCCCC(=O)O)cc1`, for which the inhibition in assay [1] is under 25%; in assay [2], over 85%; in assay [3], under 25%. The compound also returned an XI50 (mole fraction) in assay [4] of 0.023.
Consider `CCCCCCCCc1ccc(OCCCC(=O)C(=O)NCCCC(=O)OCC)cc1`, for which the results for the inhibition in assay [1], in assay [2] and in assay [3] were 40.6%, 49.3% and 94.7%, respectively. In addition, in assay [5], the XI50 (mole fraction) was 0.014.
Consider `CCCCCCOc1ccc(OCCCC(=O)C(=O)NCCCC(=O)O)cc1`, for which the inhibition is under 25% in assay [1], 63.6% in assay [2] and 81.1% in assay [3].
